Columns and labels:
[1] = system: Moloney murine sarcoma virus; experiment: Antiviral activity against murine sarcoma virus; type: functional, organism-based
Method in brief: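 Murine C3H/3T3 embryo fibroblasts were seeded at 5 × 10^5 cells/mL. After 24 h, cells were infected with 80 focus-forming units of MSV (from mouse tumours) for 90–120 min at 37 °C. Medium was then replaced by fresh medium containing varied compound concentrations, and MSV-induced transformation was the read-out.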

Human alphaherpesvirus 3 [2] = experiment: Antiviral activity against 07/1 strain of VZV in HEL ([…]) cells.; type: functional, organism-based
Method in brief: (§1)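 Inhibition of virus-induced cytopathicity. HSV-1 and HSV-2 were tested in E6SM cells; VZV and CMV in HEL cells. Confluent monolayers were inoculated with 100 CCID50 of virus. After 1–2 h adsorption, residual virus was removed and compound was added at serial concentrations (400, 200, 100, ... μg/mL). Cytopathicity was scored once untreated infected controls reached complete CPE.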

[3] = Antiviral activity against G strain of HSV-2 in E6SM cells.; type: functional, cell-based, herpes simplex virus; method in brief: as §1
[4] = Antiviral activity against KOS strain of HSV-1 in E6SM cells.; type: functional, cell-based, herpes simplex virus; method in brief: as §1
Human alphaherpesvirus 3 [5] = experiment: Antiviral activity against OKA strain of VZV in HEL ([…]) cells.; type: functional, organism-based; parameters: unit not given here; method in brief: as §1
Cytomegalovirus [6] = experiment: Antiviral activity against Davis strain of cytomegalovirus (CMV) in HEL ([…]) cells.; type: functional, organism-based; method in brief: as §1
Cytomegalovirus [7] = experiment: Antiviral activity against AD169 strain of cytomegalovirus (CMV) in HEL ([…]) cells.; type: functional, organism-based; method in brief: as §1
[8] = Antiviral activity against vaccinia virus in HEL ([…]) cells.; type: functional, cell-based
[9] = system: Human immunodeficiency virus 2; experiment: Antiviral activity against HIV-2 (ROD) in CEM (human leukemia) cells.; type: functional, organism-based; conditions: ccrf-cem
Method in brief: (§2)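 Human CEM cells (~3 × 10^5 cells/mL) were infected with 100 CCID50 per mL of HIV-1 (IIIB) or HIV-2 (ROD) and seeded into wells containing compound dilutions. After 4 days at 37 °C, syncytium (giant cell) formation was examined microscopically.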

[10] = system: Human immunodeficiency virus 1; experiment: Antiviral activity against HIV-1 (IIIB) in CEM (human leukemia) cells.; type: functional, organism-based; conditions: ccrf-cem; method in brief: as §2
CCRF-CEM = experiment: Cytotoxicity against CEM (human lymphoblastic leukemia) cells in vitro.; type: functional
[11] = Antiviral activity against KOS strain of HSV-1; ND=No data; type: functional, herpes simplex virus
Method in brief: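 Confluent E6SM cell cultures in 96-well plates were inoculated with 100 CCID50 virus. After 1–2 h adsorption, inoculum was removed and test compound was added at 400, 200, 100, ... µg/mL.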

Row | SMILES | EC50 [1] [uM ml-1] | EC50 (Human alphaherpesvirus 3 [2]) [uM ml-1] | EC50 [3] [uM ml-1] | EC50 [4] [uM ml-1] | EC50 (Human alphaherpesvirus 3 [5]) | EC50 (Cytomegalovirus [6]) [uM ml-1] | EC50 (Cytomegalovirus [7]) [uM ml-1] | EC50 [8] [uM ml-1] | EC50 [9] [uM ml-1] | EC50 [10] [uM ml-1] | CC50 (CCRF-CEM) [µM] | EC50 [11] [uM ml-1]
1 | CCOC(=O)Cc1c(N)nc(N)n(CCOCP(=O)(O)O)c1=O | 0.011 | > 0.15 | > 1.2 | > 1.2 | > 0.15 | > 0.15 | > 0.15 | > 1.2 | 0.11 | > 0.3 | > 300 | 
2 | Nc1nc(N)c(Cc2ccccc2)c(OCCOCP(=O)(O)O)n1 | > 1.12 | > 0.15 |  | > 1.2 | > 0.15 | > 0.15 | > 0.15 | > 1.2 | > 0.3 | > 0.3 | > 300 | 
3 | N#CCc1c(N)nc(N)nc1OCCOCP(=O)(O)O | 0.3 | 0.11 | > 1.2 | > 1.2 | 0.14 | > 0.15 | > 0.15 | > 1.2 | > 0.3 | > 0.3 | > 300 | 
4 | Nc1nc(N)c(Br)c(OCCOCP(=O)(O)O)n1 | 0.007 | > 0.15 | 0.7 | 0.7 |  |  | > 0.15 | 0.7 | 0.0095 | 0.0073 | > 300 | 
5 | Nc1nc(N)n(CCOCP(=O)(O)O)c(=O)c1-c1ccccc1 | > 1.12 | > 0.15 | > 1.2 | > 1.2 | > 0.15 | > 0.15 | > 0.15 | > 1.2 | > 0.3 | > 0.3 | > 300 | 
6 | C=CCc1c(N)nc(N)n(CCOCP(=O)(O)O)c1=O | > 1.12 | > 0.15 | 0.77 | > 1.2 | > 0.15 | > 0.15 | > 0.15 | > 1.2 | > 0.3 | > 0.3 | > 300 | 
7 | C=CCc1c(N)nc(N)nc1OCCOCP(=O)(O)O | > 1.12 | > 0.15 | 0.79 | > 1.2 | > 0.15 | > 0.15 | > 0.15 | > 1.2 | > 0.3 | > 0.3 | > 300 | 
8 | Nc1nc(N)c(Cl)c(OCCOCP(=O)(O)O)n1 | 0.0028 |  | > 1.2 | > 1.2 |  | > 0.6 | > 0.12 | > 1.2 | 0.0044 | 0.0031 | 300 | 
9 | Nc1nc(N)n(CCOCP(=O)(O)O)c(=O)c1CC(=O)O | 0.082 | > 0.15 | > 1.2 | > 1.2 | > 0.15 | > 0.15 | > 0.15 | > 1.2 | > 0.3 | > 0.3 | > 300 | 
10 | Nc1nc(N)n(CCOCP(=O)(O)O)c(=O)c1Cc1ccccc1 | > 1.12 | > 0.15 | > 1.2 | > 1.2 | > 0.15 | > 0.15 | > 0.15 | > 1.2 | > 0.3 | > 0.3 | > 300 | 
11 | Nc1nc(N)c(-c2ccccc2)c(OCCOCP(=O)(O)O)n1 | > 1.12 | > 0.15 | > 1.2 | > 1.2 | > 0.15 | > 0.15 | > 0.15 | > 1.2 | > 0.3 | > 0.3 | > 300 | 
12 | Nc1nc(N)c(CC(=O)O)c(OCCOCP(=O)(O)O)n1 | 0.046 | > 0.15 | > 1.2 | > 1.2 | > 0.15 | > 0.15 | > 0.15 | > 1.2 | > 0.3 | > 0.3 | > 300 | 
13 | Nc1cc(OCCOCP(=O)(O)O)nc(N)n1 | 0.00015 | 0.0095 | 0.033 | 0.025 | 0.0045 | > 0.19 | > 0.19 | 0.18 | 0.0016 | 0.003 | 42 | 
14 | Cc1c(N)nc(N)nc1OCCOCP(=O)(O)O | 0.00022 | 0.042 | > 1.2 | > 1.2 | 0.018 | > 0.15 | > 0.15 | > 1.2 | 0.00031 | 0.00043 | 15 | 
15 | Nc1cc(OC[C@H](CO)OCP(=O)(O)O)nc(N)n1 | > 0.0027 | 0.00024 | 0.017 | 0.0048 | 0.00017 | 0.12 | 0.13 | 0.0065 | 0.014 | > 0.014 | 23 | 
16 | CCOC(=O)Cc1c(N)nc(N)nc1OCCOCP(=O)(O)O | 0.035 | > 0.15 | > 1.2 | > 1.2 | > 0.15 | > 0.15 | > 0.15 | > 1.2 | 0.078 | > 0.3 | > 300 | 
17 | Nc1nc(N)c(C2CC2)c(OCCOCP(=O)(O)O)n1 | > 1.12 |  |  |  |  |  |  |  | > 0.3 | > 0.3 | > 300 | > 1.2
18 | Nc1nc(N)n(CCOCP(=O)(O)O)c(=O)c1C1CC1 | > 1.12 | > 0.15 | > 1.2 | > 1.2 |  |  | > 0.15 | > 1.2 | > 0.3 | > 0.3 | > 300 | 
19 | N#CCc1c(N)nc(N)n(CCOCP(=O)(O)O)c1=O | 0.3 | 0.084 | > 1.2 | > 1.2 | > 0.15 | > 0.15 | > 0.15 | > 1.2 | > 0.3 | > 0.3 | > 300 | 
20 | Cc1c(N)nc(N)n(CCOCP(=O)(O)O)c1=O | > 1.12 | > 0.15 | > 1.2 | > 1.2 |  |  | > 0.15 | > 1.2 | > 0.3 | > 0.3 | > 300 | 
21 | Nc1ncnc2c1ncn2CCOCP(=O)(O)O [ADEFOVIR] | 0.0022 |  | 0.024 | 0.024 |  | 0.27 | 0.1 | > 0.17 | 0.0066 | 0.0033 | 56 | 
22 | C[C@H](Cn1cnc2c(N)ncnc21)OCP(=O)(O)O [TENOFOVIR ANHYDROUS] | 0.0046 | 0.17 | > 0.17 | > 0.17 |  | > 0.17 | > 0.17 | > 0.17 | 0.0014 | 0.0012 | 410 | 

From ChEMBL document CHEMBL1145896, “5-Substituted-2,4-diamino-6-[2-(phosphonomethoxy)ethoxy]pyrimidines-acyclic nucleoside phosphonate analogues with antiviral activity” (J Med Chem, 2003)
